Published values from different studies.
Compare with care: the assays were run in different laboratories.

`CC(C(=O)NCc1ccccc1)c1cccc(C(OC(=O)NCc2ccccc2)c2ccccc2)c1` (stereo not drawn) gave an IC50 of 2700 nM (CCRF-CEM; cell growth or viability; 72 h).
For `COC(=O)c1cc(-c2cccc(NC(=O)Nc3ccc(F)cc3)c2)on1`, the MIC was over 64 µg/mL (Mycolicibacterium fortuitum; microbial growth, broth dilution; ATCC6841; 48 h).
`CO[C@H]1/C=C/O[C@@]2(C)Oc3c(C)c(O)c4c(O)c(c(/C=N/N5CCN(C)CC5)c(O)c4c3C2=O)NC(=O)/C(C)=C\C=C\[C@H](C)[C@H](O)[C@@H](C)[C@@H](O)[C@@H](C)[C@H](OC(C)=O)[C@@H]1C` gave an MIC of under 0.78 µM (Mycobacterium marinum; microbial growth; 5 days).
`COC(=O)c1cc(-c2cccc(NC(=S)Nc3cccc(Br)c3)c2)on1` has an MIC of over 64 µg/mL (Mycolicibacterium fortuitum; microbial growth, broth dilution; ATCC6841; 48 h).
`COc1ccc(C=NNC(=S)Nc2ccc(C#N)cc2)cc1` gave an IC50 of over 200 µg/mL (CCRF-CEM; cell growth or viability; 72 h).
`N.N.[Cl][Pt][Cl]` has an IC50 of 2660 nM (PK-59; cell growth or viability, MTT; 24 h).
With `O=c1[nH]c(=O)n([C@H]2C[C@H](O)[C@@H](CO)O2)cc1/C=C/Br` the MIC50 was 50 µM (Cowpox virus; microbial growth).
For `CC(C(=O)n1nnc2ccccc21)c1cccc(C(OC(=O)n2nnc3ccccc32)c2ccccc2)c1` (stereo not drawn), the IC50 was 67000 nM (CCRF-CEM; cell growth or viability; 72 h).
The MIC50 of `CCOC(=O)c1c(CSc2ccccc2)n(C)c2cc(Br)c(O)c(CN(C)C)c12.Cl.O` is reported as over 20 µg/mL (Cowpox virus; microbial growth).
`COC(=O)c1cc(-c2cccc(NC(=S)Nc3ccc(C#N)cc3)c2)on1` has an MIC of 64 µg/mL (Mycolicibacterium fortuitum; microbial growth, broth dilution; ATCC6841; 48 h).
For `NCC(=O)Nc1ccc(-n2nc(C(F)(F)F)cc2-c2ccc3c(ccc4ccccc43)c2)cc1`, the IC90 was 2240 nM (Human immunodeficiency virus 1; viral replication, inhibitor; human PBMC; clinical isolate).
`N.N.[Cl][Pt][Cl]` gave an IC50 of 5730 nM (184B5; cell growth or viability).
The IC50 of `N#Cc1ccc(NC(=S)NN=Cc2ccc(O)cc2)cc1` is reported as 107 µg/mL (CCRF-CEM; cell growth or viability; 72 h).
`Nc1nc(O)c2ncn(COC(CO)CO)c2n1` gave an MIC50 of over 100 µM (Cowpox virus; microbial growth).
For `COC(=O)c1cc(-c2cccc(NC(=O)NCc3ccccc3)c2)on1`, the MIC was over 64 µg/mL (Mycolicibacterium fortuitum; microbial growth, broth dilution; ATCC6841; 48 h).
The MIC of `CO[C@H]1/C=C/O[C@@]2(C)Oc3c(C)c(O)c4c(O)c(c(/C=N/N5CCN(C)CC5)c(O)c4c3C2=O)NC(=O)/C(C)=C\C=C\[C@H](C)[C@H](O)[C@@H](C)[C@@H](O)[C@@H](C)[C@H](OC(C)=O)[C@@H]1C` is reported as 3.1 to 6.2 µg/mL (Mycolicibacterium fortuitum; microbial growth; ATCC6841).
`COC(=O)c1cc(-c2cccc(NC(=S)Nc3ccccc3Cl)c2)on1` gave an MIC of over 64 µg/mL (Mycolicibacterium fortuitum; microbial growth, broth dilution; ATCC6841; 48 h).
`COc1cc(C(=O)c2cc3c(-c4ccccc4)c(O)ccc3o2)cc(OC)c1OC` gave an IC50 of over 50000 nM (CCRF-CEM; cell growth or viability; 72 h).
